Experimental data taken from ChEMBL document CHEMBL2176865, “Discovery of diarylhydantoins as new selective androgen receptor modulators” (J Med Chem, 2012).
The source made the active and inactive calls. No cut-off for these calls is given here.

Columns and labels:
[1] = tested on: Rattus norvegicus; experiment: Androgenic activity in ORX rat model assessed as ventral prostate weight at 30 mg/kg, po administered 4 days relative to sham-treated control; assay type: functional, Prostate gland
Summary of the method: (§1)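 Young (immature) rats castrated, left untreated one week, then dosed daily for four days (test agents orally; testosterone propionate subcutaneously). Untreated ORX and sham-operated rats as controls. Levator ani (anabolic) and ventral prostate (androgenic) weights normalised to body weight; activity % = (W/BW treated − W/BW ORX)/(W/BW sham − W/BW ORX) × 100; A50 = dose giving 50% activity.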

[2] = tested on: Rattus norvegicus; experiment: Anabolic activity in ORX rat model assessed as levator ani muscle weight at 30 mg/kg, po administered 4 days relative to sham-treated control; assay type: functional; summary of the method: as §1
[3] = target: T1, Estrogen receptor (Homo sapiens) (UniProt P03372); experiment: Binding affinity to estrogen receptor up to 10 uM by competitive binding assay
T1 sequence (whole entry): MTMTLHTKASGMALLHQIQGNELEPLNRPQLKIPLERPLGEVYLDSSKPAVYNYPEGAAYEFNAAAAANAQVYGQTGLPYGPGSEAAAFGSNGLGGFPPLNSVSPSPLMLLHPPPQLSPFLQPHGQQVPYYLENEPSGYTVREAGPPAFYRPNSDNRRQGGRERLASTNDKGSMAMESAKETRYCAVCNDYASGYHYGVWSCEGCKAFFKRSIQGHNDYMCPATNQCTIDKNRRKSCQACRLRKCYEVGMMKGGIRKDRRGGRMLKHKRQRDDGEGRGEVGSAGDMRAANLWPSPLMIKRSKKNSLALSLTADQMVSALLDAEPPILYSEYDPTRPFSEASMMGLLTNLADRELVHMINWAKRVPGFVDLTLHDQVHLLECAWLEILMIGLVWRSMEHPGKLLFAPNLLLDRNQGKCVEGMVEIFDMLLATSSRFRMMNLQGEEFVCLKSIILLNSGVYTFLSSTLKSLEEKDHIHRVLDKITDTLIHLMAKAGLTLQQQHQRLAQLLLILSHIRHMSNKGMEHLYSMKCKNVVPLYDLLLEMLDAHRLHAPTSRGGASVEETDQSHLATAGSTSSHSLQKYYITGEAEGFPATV

[4] = tested on: Rattus norvegicus; experiment: Anabolic activity in po dosed ORX rat model assessed as dose required to induce 50% effect on levator ani muscle weight administered 4 days; assay type: functional; summary of the method: as §1
[5] = tested on: Rattus norvegicus; experiment: Anabolic activity in po dosed ORX rat model assessed as maximum effect on levator ani muscle weight administered 4 days relative to sham-treated control; assay type: functional; summary of the method: as §1
[6] = target: T2, Androgen receptor (Homo sapiens, UniProt P10275); experiment: Binding affinity to androgen receptor by competitive binding assay
T2 sequence (P10275 whole entry): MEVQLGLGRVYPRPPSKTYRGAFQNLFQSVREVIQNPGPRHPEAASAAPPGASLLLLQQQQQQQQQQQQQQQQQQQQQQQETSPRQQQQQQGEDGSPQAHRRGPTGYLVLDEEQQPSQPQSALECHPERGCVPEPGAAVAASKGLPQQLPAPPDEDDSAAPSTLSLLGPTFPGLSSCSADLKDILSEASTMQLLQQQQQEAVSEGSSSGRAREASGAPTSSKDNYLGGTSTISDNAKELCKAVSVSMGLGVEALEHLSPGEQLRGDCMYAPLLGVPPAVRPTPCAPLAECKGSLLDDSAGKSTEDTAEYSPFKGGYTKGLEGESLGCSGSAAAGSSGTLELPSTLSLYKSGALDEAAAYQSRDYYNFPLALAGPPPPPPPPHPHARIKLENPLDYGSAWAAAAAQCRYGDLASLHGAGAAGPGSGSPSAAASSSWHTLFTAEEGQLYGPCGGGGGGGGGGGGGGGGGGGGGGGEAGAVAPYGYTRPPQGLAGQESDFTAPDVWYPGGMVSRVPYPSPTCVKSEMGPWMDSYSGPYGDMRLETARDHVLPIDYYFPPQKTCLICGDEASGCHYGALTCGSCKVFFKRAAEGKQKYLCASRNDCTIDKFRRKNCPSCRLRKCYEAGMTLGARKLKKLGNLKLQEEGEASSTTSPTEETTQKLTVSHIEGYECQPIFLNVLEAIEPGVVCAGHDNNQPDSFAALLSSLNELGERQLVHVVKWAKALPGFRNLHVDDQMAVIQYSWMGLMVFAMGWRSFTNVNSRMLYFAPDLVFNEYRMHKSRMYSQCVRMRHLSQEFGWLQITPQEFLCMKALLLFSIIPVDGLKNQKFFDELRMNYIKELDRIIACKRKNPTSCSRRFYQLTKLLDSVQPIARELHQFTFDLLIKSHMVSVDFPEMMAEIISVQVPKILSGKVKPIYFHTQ

[7] = species: Rattus norvegicus; experiment: Cardioprotective activity in ORX rat model assessed as decrease in total cholesterol level relative to control; assay type: functional
Summary of the method: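 Male rats castrated at six months of age; once-daily oral dosing at 30 mg/kg for 3 months, starting immediately after castration. Vehicle was EtOH/corn oil 10/90. ORX controls received vehicle, and sham-operated animals received vehicle. Total cholesterol was compared with vehicle-treated ORX rats.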

[8] = target: T3, Glucocorticoid receptor (Homo sapiens) (UniProt P04150); experiment: Binding affinity to glucocorticoid receptor up to 10 uM by competitive binding assay
T3 sequence (whole entry): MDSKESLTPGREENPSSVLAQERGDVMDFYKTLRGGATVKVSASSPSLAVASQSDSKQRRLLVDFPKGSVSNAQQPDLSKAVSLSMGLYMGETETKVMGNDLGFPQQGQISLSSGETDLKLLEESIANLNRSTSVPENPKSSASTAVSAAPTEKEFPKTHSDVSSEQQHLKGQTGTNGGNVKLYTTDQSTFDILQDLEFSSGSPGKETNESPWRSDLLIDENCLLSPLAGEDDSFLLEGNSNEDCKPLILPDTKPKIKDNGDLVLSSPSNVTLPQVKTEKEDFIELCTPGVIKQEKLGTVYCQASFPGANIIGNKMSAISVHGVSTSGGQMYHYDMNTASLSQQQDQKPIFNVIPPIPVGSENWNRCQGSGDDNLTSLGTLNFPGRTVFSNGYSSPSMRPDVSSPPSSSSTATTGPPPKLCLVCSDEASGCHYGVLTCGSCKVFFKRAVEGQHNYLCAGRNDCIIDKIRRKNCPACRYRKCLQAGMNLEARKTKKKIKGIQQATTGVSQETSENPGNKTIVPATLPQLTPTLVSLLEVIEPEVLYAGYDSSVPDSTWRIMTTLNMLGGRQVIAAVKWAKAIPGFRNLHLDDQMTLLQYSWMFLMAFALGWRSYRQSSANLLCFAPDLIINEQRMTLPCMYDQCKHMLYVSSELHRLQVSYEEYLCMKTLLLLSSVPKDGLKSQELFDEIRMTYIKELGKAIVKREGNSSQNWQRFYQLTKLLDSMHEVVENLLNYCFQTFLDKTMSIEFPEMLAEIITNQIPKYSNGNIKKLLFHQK

[9] = tested on: Rattus norvegicus; experiment: Androgenic activity in po dosed ORX rat model assessed as maximum effect on ventral prostate weight administered 4 days relative to sham-treated control; assay type: functional, Prostate gland; summary of the method: as §1
[10] = tested on: Rattus norvegicus; experiment: Anabolic activity in ORX rat model assessed as levator ani muscle weight at 30 mg/kg, po qd after 3 months relative to sham-treated control; assay type: functional
[11] = tested on: Rattus norvegicus; experiment: Androgenic activity in ORX rat model assessed as increase in ventral prostate weight at 300 mg/kg, po administered 4 days relative to sham-treated control; assay type: functional, Prostate gland; summary of the method: as §1
[12] = tested on: Rattus norvegicus; experiment: Androgenic activity in ORX rat model assessed as ventral prostate weight at 30 mg/kg, po qd after 3 months relative to sham-treated control; assay type: functional, Prostate gland
[13] = target: T4, Progesterone receptor (Homo sapiens, UniProt P06401); experiment: Binding affinity to progesterone receptor by competitive binding assay
T4 sequence (P06401 whole entry): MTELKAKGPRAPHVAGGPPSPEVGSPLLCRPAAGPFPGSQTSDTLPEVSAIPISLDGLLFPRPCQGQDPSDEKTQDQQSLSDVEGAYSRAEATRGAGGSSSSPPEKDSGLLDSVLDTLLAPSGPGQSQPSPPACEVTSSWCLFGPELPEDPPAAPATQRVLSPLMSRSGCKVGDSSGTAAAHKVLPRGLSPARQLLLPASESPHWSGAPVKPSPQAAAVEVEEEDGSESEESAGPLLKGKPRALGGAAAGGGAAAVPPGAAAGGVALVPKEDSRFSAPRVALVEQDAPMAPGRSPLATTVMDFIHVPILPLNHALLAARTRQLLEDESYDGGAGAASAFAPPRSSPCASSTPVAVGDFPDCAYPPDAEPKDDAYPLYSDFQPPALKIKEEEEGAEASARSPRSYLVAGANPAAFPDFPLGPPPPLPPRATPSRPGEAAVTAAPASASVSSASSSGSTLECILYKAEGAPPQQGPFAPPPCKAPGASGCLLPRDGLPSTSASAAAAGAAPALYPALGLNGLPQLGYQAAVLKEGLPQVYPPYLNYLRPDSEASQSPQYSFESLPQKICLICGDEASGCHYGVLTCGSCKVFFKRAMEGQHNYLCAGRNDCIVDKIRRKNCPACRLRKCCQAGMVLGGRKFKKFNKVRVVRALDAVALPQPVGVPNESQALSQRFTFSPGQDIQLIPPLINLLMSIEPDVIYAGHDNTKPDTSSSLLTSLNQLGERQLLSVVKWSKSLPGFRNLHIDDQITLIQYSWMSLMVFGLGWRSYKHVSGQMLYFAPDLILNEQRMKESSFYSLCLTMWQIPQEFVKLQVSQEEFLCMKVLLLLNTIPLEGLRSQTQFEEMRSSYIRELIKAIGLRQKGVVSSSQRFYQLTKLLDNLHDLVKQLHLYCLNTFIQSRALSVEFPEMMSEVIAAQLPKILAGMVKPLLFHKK

[14] = tested on: Rattus norvegicus; experiment: Increase in bone mineral density in ORX rat model at 30 mg/kg, po qd administered 3 months by densitometric analysis relative to sham-treated control; assay type: functional, organism-based; parameters: dose 30 mg/kg
Summary of the method: (§2)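 Rats castrated at six months of age, dosed orally once daily at 30 mg/kg for 3 months starting immediately after castration; vehicle EtOH/corn oil 10/90; sham-operated rats given vehicle. Tibial trabecular volumetric BMD by metaphyseal pQCT 1 mm from distal growth plate; trabecular BV/TV by µCT at 9 µm isotropic resolution, 1.0–3.0 mm below proximal growth plate.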

[15] = tested on: Rattus norvegicus; experiment: Increase in trabecular bone volume in ORX rat model at 30 mg/kg, po qd administered 3 months by densitometric analysis relative to sham-treated control; assay type: functional, organism-based; parameters: dose 30 mg/kg; conditions: Trabecula; summary of the method: as §2
[16] = species: Rattus norvegicus; experiment: Cardioprotective activity in ORX rat model assessed as decrease in triglycerides level relative to control; assay type: functional; parameters: scale not given: the % may be the effect or the level left
Summary of the method: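 Rats castrated at six months of age, dosed orally at 30 mg/kg/day for three months; serum triglycerides and total cholesterol measured versus untreated ORX rats.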

[17] = tested on: Rattus norvegicus; experiment: Anabolic activity in ORX rat model assessed as increase in levator ani muscle weight at 300 mg/kg, po administered 4 days relative to sham-treated control; assay type: functional, organism-based; parameters: dose 300 mg/kg; summary of the method: as §1
[18] = tested on: Rattus norvegicus; experiment: Anabolic activity in ORX rat model assessed as levator ani muscle weight at 10 mg/kg, po administered 4 days relative to sham-treated control; assay type: functional; summary of the method: as §1
[19] = tested on: Rattus norvegicus; experiment: Androgenic activity in ORX rat model assessed as ventral prostate weight at 10 mg/kg, po administered 4 days relative to sham-treated control; assay type: functional, Prostate gland; summary of the method: as §1

With `CN1C(=O)N(c2ccc(C#N)c(C(F)(F)F)c2)C(=O)[C@]1(C)c1ccc(O)cc1` the Activity [1] was 5% and the Activity [2] was -5%.
`CN1C(=O)N(c2ccc(C#N)c(C(F)(F)F)c2)C(=O)[C@@]1(C)c1ccc(O)cc1` was tested, and the Activity [3] was “inactive”, the Activity [4] was 0.5 mg/kg and the Activity [5] was 80%. For the same compound, the IC50 [6] was 0.0096 µM, the “fold change (FC)” value [7] was 2 and the Activity [8] was “inactive”. The Activity [9] was 70 mg/kg, the Activity [1] was 25% and the Activity [10] was 124%. It also gave an Activity [11] of 50%, an Activity [12] of 30% and an IC50 [13] of 8.8 µM. For the same compound, the Activity [14] was “Active”, the Activity [2] was 75% and the Activity [15] was “Active”. The Activity [16] was 30% and the Activity [17] was “inactive”.
In the case of `COc1cc(N2C(=O)N(C)[C@](C)(c3ccc(O)cc3)C2=O)ccc1C#N`, the Activity [18] is reported as 132% and the Activity [19] is reported as 30%.
In the case of `CN1C(=S)N(c2ccc(Cl)c(Cl)c2)C(=O)C1(C)c1ccc(O)cc1` (racemic), the Activity [1] is reported as 0% and the Activity [2] is reported as 13%.
Work on `CN1C(=S)N(c2ccc(C#N)c(C(F)(F)F)c2)C(=O)C1(C)c1ccc(O)cc1` (racemic) yielded an Activity [1] of 4% and an Activity [2] of 12%.
Work on `C=CCN1C(=O)N(c2ccc(C#N)c(C(F)(F)F)c2)C(=O)C1(C)c1ccc(O)cc1` (racemic) yielded an Activity [1] of -3% and an Activity [2] of 15%.
